Measurements taken from article PMC6054565 (ACS chemical biology, 2018).

Experiments:
Assay in all cases: chemiluminescence
Type in all cases: binding
[1] = target: BtYcgR; settings: read-out: KD^a; 50 nM protein; 50 mM HEPES pH 7.2, 100 mM KCl, 10 mM DTT, 0.1% BSA; 28 °C
Procedure, shortened: (§1)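 Purified from E. coli co-expressing the c-di-GMP phosphodiesterase PdeH. Biosensor (YcgR domain inserted at the 91/92 site of split RLuc8) at 50 nM with c-di-GMP in 100 µL, equilibrated ≥10 min at 28 °C. Injected 20 µL of 60 µM coelenterazine-h in 50 mM HEPES pH 7.2, 100 mM KCl, 300 mM ascorbate. Total luminescence integrated 10 s after a 3 s delay.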

[2] = target: PtYcgR; settings: read-out: KD^a; 50 nM protein; 50 mM HEPES pH 7.2, 100 mM KCl, 10 mM DTT, 0.1% BSA; 28 °C
Procedure, shortened: as §1

[3] = target: TcYcgR; settings: read-out: KD^a; 50 nM protein; 50 mM HEPES pH 7.2, 100 mM KCl, 10 mM DTT, 0.1% BSA; 28 °C
Procedure, shortened: as §1

[4] = target: ToYcgR; settings: read-out: KD^a; 50 nM protein; 50 mM HEPES pH 7.2, 100 mM KCl, 10 mM DTT, 0.1% BSA; 28 °C
Procedure, shortened: as §1

[5] = target: T1, EcYcgR (Escherichia coli, UniProt P76010)
T1 sequence (P76010 1-244): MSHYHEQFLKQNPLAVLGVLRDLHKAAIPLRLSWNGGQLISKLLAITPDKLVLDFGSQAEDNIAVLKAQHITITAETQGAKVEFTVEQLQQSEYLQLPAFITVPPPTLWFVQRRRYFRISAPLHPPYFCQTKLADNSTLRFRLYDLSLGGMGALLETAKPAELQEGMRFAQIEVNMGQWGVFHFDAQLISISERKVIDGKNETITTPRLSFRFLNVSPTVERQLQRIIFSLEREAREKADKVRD
Procedure, shortened: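 Then 20 µL of 60 µM coelenterazine-h (in HEPES/KCl/300 mM ascorbate, equilibrated at RT for at least 30 min) was injected. Total luminescence was integrated for 10 s after a 3 s delay at 28 °C.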

[6] = target: TuYcgR; settings: read-out: KD^a; 50 nM protein; 50 mM HEPES pH 7.2, 100 mM KCl, 10 mM DTT, 0.1% BSA; 28 °C
Procedure, shortened: as §1

[7] = target: TbYcgR; settings: read-out: KD^a; 50 nM protein; 50 mM HEPES pH 7.2, 100 mM KCl, 10 mM DTT, 0.1% BSA; 28 °C
Procedure, shortened: as §1

[8] = target: CbYcgR; settings: read-out: KD^a; 50 nM protein; 50 mM HEPES pH 7.2, 100 mM KCl, 10 mM DTT, 0.1% BSA; 28 °C
Procedure, shortened: as §1

[9] = target: DnYcgR; settings: read-out: KD^a; 50 nM protein; 50 mM HEPES pH 7.2, 100 mM KCl, 10 mM DTT, 0.1% BSA; 28 °C
Procedure, shortened: as §1

[10] = target: BvYcgR; settings: read-out: KD^a; 50 nM protein; 50 mM HEPES pH 7.2, 100 mM KCl, 10 mM DTT, 0.1% BSA; 28 °C
Procedure, shortened: as §1

[11] = target: CpYcgR; settings: read-out: KD^a; 50 nM protein; 50 mM HEPES pH 7.2, 100 mM KCl, 10 mM DTT, 0.1% BSA; 28 °C
Procedure, shortened: as §1

[12] = target: TmYcgR; settings: read-out: KD^a; 50 nM protein; 50 mM HEPES pH 7.2, 100 mM KCl, 10 mM DTT, 0.1% BSA; 28 °C
Procedure, shortened: as §1

Nc1nc2c(ncn2[C@@H]2O[C@@H]3COP(=O)(O)O[C@H]4[C@@H](O)[C@H](n5cnc6c(=O)[nH]c(N)nc65)O[C@@H]4COP(=O)(O)O[C@H]3[C@H]2O)c(=O)[nH]1 [c-di-GMP]
Kd [1]: 286 ± 17 nM | Kd [2]: < 50 nM | Kd [3]: 59 ± 2 nM | Kd [4]: 379 ± 23 nM | Kd [5]: 354 ± 18 nM | Kd [6]: < 50 nM | Kd [7]: < 50 nM | Kd [8]: < 50 nM | Kd [9]: 303 ± 15 nM | Kd [10]: 105 ± 2 nM | Kd [11]: < 50 nM | Kd [12]: < 50 nM
